The source made the active and inactive calls. The rule behind the calls is not given here.
Tests used:
[1] = target: T1, Histone deacetylase (Homo sapiens) (UniProt Q13547+O15379+Q9UBN7+Q92769+Q9UQL6+Q8WUI4+Q9BY41+Q96DB2+P56524+Q9UKV0+Q969S8); test: Inhibition of HDAC in human K562 cells nuclear extracts at 100 uM; format: cell-free
How it was run: (§1)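 Total HDAC activity was measured in vitro on K-562 nuclear extracts with compound at 100 µM. Values are the mean percent change from two independent experiments.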

PBMC = test: Cytotoxicity against human PBMC assessed as reduction in cell viability at 10 to 100 uM after 24 to 48 hrs
K562 [2] = test: Antiproliferative activity against human K562 cells at 10 to 100 uM after 24 to 72 hrs; format: functional, cell-based
How it was run: (§2)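 K-562 (chronic myeloid leukemia) and U-937 (histiocytic lymphoma) cells were exposed to the indicated compound concentrations. Proliferation and viability were scored separately at 24, 48 and 72 h. Data are mean ± SD of three independent cultures.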

U-937 [3] = test: Antiproliferative activity against human U937 cells at 10 to 100 uM after 24 to 72 hrs; format: functional, cell-based; how it was run: as §2
U-937 [4] = test: Cytotoxicity against human U937 cells assessed as reduction in cell viability at 10 to 100 uM after 24 to 72 hrs; format: functional, cell-based; how it was run: as §2
[5] = target: T1, Histone deacetylase (Homo sapiens); test: Increase in HDAC activity in human K562 cells nuclear extracts at 100 uM; format: cell-based; how it was run: as §1
U-937 [6] = test: Antiproliferative activity against human U937 cells at 10 to 100 uM after 72 hrs; format: functional, cell-based; how it was run: as §2
K562 [7] = test: Cytotoxicity against human K562 cells assessed as reduction in cell viability at 10 to 100 uM after 24 to 72 hrs; format: functional, cell-based; how it was run: as §2
U-937 [8] = test: Antiproliferative activity against human U937 cells at 10 to 100 uM after 24 to 48 hrs; format: functional, cell-based; how it was run: as §2
Histone deacetylase 11 = target: T2, Histone deacetylase 11 (Homo sapiens, UniProt Q96DB2); test: Inhibition of HDAC11 (unknown origin)
T2 sequence (Q96DB2 whole entry): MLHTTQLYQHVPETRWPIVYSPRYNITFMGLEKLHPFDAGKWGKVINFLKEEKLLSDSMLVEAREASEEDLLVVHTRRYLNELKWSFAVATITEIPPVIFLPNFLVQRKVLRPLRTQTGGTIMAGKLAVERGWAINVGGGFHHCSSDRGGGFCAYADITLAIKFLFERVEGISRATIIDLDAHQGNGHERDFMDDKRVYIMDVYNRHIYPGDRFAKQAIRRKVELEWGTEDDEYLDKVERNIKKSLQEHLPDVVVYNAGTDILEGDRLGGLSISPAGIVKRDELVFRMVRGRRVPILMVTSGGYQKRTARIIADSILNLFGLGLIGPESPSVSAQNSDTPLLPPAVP
How it was run: (§3)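 Activity of individual HDAC isoenzymes (classes I, IIb and IV) was measured in vitro with compound. IC50 values come from two independent experiments.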

[9] = target: T3, Protein deacetylase HDAC6 (Homo sapiens, UniProt Q9UBN7); test: Inhibition of HDAC6 (unknown origin); how it was run: as §3
T3 sequence (Q9UBN7 whole entry): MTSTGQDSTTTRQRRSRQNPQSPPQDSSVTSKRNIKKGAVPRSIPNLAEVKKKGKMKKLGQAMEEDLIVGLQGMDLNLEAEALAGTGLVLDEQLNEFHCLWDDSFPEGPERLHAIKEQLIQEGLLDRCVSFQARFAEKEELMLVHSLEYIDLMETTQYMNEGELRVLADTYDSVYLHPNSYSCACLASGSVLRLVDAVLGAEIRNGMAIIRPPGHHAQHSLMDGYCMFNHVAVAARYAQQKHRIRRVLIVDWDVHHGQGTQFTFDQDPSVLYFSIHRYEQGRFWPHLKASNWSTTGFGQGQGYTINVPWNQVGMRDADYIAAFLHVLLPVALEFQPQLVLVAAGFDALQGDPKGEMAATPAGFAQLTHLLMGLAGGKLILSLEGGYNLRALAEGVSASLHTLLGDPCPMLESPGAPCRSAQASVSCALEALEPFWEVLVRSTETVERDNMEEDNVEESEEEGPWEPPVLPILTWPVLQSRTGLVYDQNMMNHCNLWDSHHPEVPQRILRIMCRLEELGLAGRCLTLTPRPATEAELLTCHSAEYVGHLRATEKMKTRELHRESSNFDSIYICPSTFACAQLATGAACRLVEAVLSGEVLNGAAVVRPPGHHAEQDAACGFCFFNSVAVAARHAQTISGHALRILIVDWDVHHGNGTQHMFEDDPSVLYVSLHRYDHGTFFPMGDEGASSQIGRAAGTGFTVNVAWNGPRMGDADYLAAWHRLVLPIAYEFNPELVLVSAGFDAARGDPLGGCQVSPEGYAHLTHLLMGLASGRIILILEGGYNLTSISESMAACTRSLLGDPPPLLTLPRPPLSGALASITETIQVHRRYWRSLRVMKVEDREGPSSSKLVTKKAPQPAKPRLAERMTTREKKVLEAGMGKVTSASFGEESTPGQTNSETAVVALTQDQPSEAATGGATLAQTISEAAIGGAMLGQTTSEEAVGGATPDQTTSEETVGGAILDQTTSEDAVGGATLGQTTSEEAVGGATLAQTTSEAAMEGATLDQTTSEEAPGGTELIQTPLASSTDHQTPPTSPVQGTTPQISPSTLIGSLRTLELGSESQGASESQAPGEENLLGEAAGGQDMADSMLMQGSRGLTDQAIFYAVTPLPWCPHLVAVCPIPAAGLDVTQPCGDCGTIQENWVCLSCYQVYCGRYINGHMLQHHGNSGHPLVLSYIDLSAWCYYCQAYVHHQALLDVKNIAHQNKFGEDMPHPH

Histone deacetylase 1 = Histone deacetylase 1 (Homo sapiens, UniProt Q13547); test: Inhibition of HDAC1 (unknown origin); how it was run: as §3
Histone deacetylase 1, sequence (Q13547 whole entry): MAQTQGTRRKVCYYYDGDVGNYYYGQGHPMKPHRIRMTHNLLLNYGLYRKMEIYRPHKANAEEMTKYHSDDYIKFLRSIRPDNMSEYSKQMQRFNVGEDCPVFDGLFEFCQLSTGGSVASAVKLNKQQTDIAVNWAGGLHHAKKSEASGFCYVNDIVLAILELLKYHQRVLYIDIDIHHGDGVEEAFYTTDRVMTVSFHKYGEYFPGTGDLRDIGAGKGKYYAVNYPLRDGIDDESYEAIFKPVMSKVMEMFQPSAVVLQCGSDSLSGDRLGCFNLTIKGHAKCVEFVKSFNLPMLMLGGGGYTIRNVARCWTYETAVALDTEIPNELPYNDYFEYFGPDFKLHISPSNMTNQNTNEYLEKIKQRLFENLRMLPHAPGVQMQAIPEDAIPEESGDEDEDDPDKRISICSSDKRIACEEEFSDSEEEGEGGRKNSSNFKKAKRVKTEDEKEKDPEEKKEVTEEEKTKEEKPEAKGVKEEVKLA

[10] = target: T4, Polyamine deacetylase HDAC10 (Homo sapiens, UniProt Q969S8); test: Inhibition of HDAC10 (unknown origin); how it was run: as §3
T4 sequence (Q969S8 whole entry): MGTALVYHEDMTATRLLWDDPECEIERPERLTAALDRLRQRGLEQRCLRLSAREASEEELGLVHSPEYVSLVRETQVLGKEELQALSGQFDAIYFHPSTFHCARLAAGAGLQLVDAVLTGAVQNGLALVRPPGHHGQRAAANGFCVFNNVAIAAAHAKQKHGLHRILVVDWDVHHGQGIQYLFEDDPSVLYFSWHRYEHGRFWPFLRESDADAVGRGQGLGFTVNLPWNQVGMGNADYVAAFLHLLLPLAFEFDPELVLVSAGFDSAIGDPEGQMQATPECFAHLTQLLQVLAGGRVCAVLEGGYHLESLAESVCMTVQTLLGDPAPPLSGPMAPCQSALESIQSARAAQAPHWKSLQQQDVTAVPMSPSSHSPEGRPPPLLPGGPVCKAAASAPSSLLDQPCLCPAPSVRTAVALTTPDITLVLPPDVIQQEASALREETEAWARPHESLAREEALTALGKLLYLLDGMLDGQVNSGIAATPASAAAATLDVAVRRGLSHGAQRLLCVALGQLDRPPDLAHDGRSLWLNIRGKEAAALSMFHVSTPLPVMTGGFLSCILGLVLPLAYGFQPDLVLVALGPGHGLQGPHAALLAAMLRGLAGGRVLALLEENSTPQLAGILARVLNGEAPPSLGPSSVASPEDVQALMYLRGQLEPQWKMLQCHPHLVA

Histone deacetylase 2 = Histone deacetylase 2 (Homo sapiens, UniProt Q92769); test: Inhibition of HDAC2 (unknown origin); how it was run: as §3
Histone deacetylase 2, sequence (Q92769 whole entry): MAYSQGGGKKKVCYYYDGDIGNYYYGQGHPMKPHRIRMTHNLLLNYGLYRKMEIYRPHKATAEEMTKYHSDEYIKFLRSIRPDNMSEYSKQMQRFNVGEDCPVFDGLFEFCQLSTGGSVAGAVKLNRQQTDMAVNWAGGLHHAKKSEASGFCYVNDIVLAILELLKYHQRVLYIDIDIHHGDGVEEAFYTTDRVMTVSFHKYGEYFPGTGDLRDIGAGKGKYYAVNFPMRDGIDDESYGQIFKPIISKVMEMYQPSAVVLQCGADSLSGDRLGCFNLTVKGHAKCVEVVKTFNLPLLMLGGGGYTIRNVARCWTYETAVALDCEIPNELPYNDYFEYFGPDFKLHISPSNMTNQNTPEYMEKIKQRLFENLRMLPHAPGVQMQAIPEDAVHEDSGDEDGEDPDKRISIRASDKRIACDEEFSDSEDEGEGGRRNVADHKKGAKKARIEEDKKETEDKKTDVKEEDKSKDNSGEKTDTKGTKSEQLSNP

Histone deacetylase 8 = target: T5, Histone deacetylase 8 (Homo sapiens, UniProt Q9BY41); test: Inhibition of HDAC8 (unknown origin); how it was run: as §3
T5 sequence (Q9BY41 whole entry): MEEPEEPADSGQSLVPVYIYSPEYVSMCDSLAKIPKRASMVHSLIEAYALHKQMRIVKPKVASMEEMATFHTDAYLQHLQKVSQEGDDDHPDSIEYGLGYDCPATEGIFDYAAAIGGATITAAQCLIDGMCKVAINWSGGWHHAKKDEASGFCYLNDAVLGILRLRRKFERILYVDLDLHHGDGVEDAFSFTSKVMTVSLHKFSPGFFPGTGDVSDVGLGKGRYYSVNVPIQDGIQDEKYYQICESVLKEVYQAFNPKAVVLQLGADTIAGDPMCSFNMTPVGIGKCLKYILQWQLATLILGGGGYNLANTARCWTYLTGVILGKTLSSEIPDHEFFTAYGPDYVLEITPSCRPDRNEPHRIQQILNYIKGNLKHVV

Histone deacetylase 3 = Histone deacetylase 3 (Homo sapiens, UniProt O15379); test: Inhibition of HDAC3 (unknown origin); how it was run: as §3
Histone deacetylase 3, sequence (O15379 whole entry): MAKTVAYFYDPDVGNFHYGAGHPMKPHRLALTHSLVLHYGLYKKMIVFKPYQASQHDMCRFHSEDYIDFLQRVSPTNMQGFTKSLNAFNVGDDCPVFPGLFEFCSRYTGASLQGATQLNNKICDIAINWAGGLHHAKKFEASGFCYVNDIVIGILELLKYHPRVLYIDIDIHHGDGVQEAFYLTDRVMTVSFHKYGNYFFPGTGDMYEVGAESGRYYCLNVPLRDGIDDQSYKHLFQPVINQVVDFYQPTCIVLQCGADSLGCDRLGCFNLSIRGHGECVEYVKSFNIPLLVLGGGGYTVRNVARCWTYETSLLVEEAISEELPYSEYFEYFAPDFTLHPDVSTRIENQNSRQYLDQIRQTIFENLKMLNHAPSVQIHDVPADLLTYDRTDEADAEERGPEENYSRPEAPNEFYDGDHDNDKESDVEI

Row | Compound | inhibition [1] [%] | Activity (PBMC) | inhibition (K562 [2]) | inhibition (U-937 [3]) | further results
1 | O=C(/C=C/c1ccccc1)c1cc2ccccc2oc1=O | < 10 |  |  |  | 
2 | COc1ccc(/C=C/C(=O)c2cc(=O)oc3cc(OC)ccc23)cc1 | 20 | Non-toxic | Active | Active | inhibition (U-937 [4]): Active
3 | COc1ccc(/C=C/C=O)cc1OC [3,4-DIMETHOXY CINNAMALDEHYDE] |  | Non-toxic | inactive |  | Activity [5]: 80%; inhibition (U-937 [6]): Active; Activity (K562 [7]): inactive; inhibition (U-937 [8]): inactive
4 | COc1ccc2cc(C(=O)/C=C/C=C/c3ccc(O)c(OC)c3)c(=O)oc2c1 | < 10 |  |  |  | 
5 | COc1ccc2cc(C(=O)/C=C/C=C/c3ccc(OC)c(OC)c3)c(=O)oc2c1 | 50 | Non-toxic | Active | Active | IC50 (Histone deacetylase 11): 74 µM; IC50 [9]: 32 µM; IC50 (Histone deacetylase 1): 59 µM; IC50 [10]: 85 µM; IC50 (Histone deacetylase 2): 33 µM; IC50 (Histone deacetylase 8): 28 µM; IC50 (Histone deacetylase 3): 12 µM
6 | COc1ccc(/C=C/C(=O)c2cc3ccc(OC)cc3oc2=O)cc1 | < 10 |  |  |  | 
7 | COc1ccc2cc(C(C)=O)c(=O)oc2c1 | 20 | Non-toxic | inactive |  | inhibition (U-937 [6]): Active; Activity (K562 [7]): inactive; inhibition (U-937 [8]): inactive

Second part, led by results:

Row | inhibition [1] [%] | Compound | Activity (PBMC) | inhibition (K562 [2]) | inhibition (U-937 [3]) | further results
8 | 30 | COc1ccc(/C=C/C=C/C(=O)c2cc3ccc(OC)cc3oc2=O)cc1 | Non-toxic | Active | Active | 
9 | < 10 | COc1ccc2cc(C(=O)/C=C/c3ccc(OC)c(OC)c3)c(=O)oc2c1 |  |  |  | 
10 | < 10 | O=C(/C=C/C=C/c1ccccc1)c1cc2ccccc2oc1=O |  |  |  | 
